Results reported in ChEMBL document CHEMBL1155436, “Phantasmidine: an epibatidine congener from the ecuadorian poison frog Epipedobates anthonyi” (J Nat Prod, 2010).
Activity calls are given as the source filed them. The rule behind the calls is not given here.

Key:
[1] = biological target: T1, Neuronal acetylcholine receptor; alpha3/beta4 (Rattus norvegicus) (UniProt P04757+P12392); experiment: Agonist activity at rat alpha3beta4 nAChR expressed in HEK cells assessed as membrane depolarization after 1 hr by HPLC based fluorescence assay; type: functional, cell-based; details: HEK293
How it was run: (§1)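 Membrane potential assay in G418-selected KXR3β4R2, KXR4β4R1 or KXR4β2R2 lines on poly-D-lysine plates (DMEM, 10% FBS, near confluence). Cells washed in HBSS/HEPES pH 7.4 and loaded with no-wash dye 1 h dark at room temperature. Fractions reconstituted in HBSS/HEPES, added after 15 s basal, read 105 s. Nicotine (300 µM added solution) and KCl (160 mM) follow. Peak response normalised to KCl maximum after basal subtraction.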

[2] = biological target: T2, Neuronal acetylcholine receptor; alpha3/beta4 (Homo sapiens) (UniProt P30926+P32297); experiment: Agonist activity at human alpha3beta4 nAChR in human SH-SY5Y cells assessed as membrane depolarization after 1 hr by HPLC based fluorescence assay; type: functional, cell-based
How it was run: (§2)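 Membrane potential dye assay in native SH-SY5Y, IMR-32 or TE-671 cells. Cells grown near confluence on poly-D-lysine plates in DMEM with 10% FBS, washed in HBSS/20 mM HEPES pH 7.4, then loaded with dye 1 h in dark at room temperature. Ex 530/em 565 nm. Sequence: 15 s basal, HPLC fraction 105 s, 300 µM nicotine (added solution), 160 mM KCl (added solution). Response = basal-subtracted peak ÷ KCl maximum.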

[3] = biological target: T2, Neuronal acetylcholine receptor; alpha3/beta4 (Homo sapiens); experiment: Agonist activity at human alpha3beta4 nAChR in human IMR32 cells assessed as membrane depolarization after 1 hr by HPLC based fluorescence assay; type: functional, cell-based; details: IMR-32; how it was run: as §2
[4] = biological target: T1, Neuronal acetylcholine receptor; alpha3/beta4 (Rattus norvegicus); experiment: Agonist activity at rat alpha3beta4 nAChR expressed in HEK cells assessed as elevation of intracellular calcium after 1 hr by HPLC based fluorescence assay; type: functional, cell-based; details: HEK293
[5] = biological target: Neuronal acetylcholine receptor; alpha4/beta2 (Homo sapiens) (UniProt P17787+P43681); experiment: Agonist activity at human alpha4beta2 nAChR expressed in human K177 cells assessed as membrane depolarization after 1 hr by HPLC based fluorescence assay; type: functional, cell-based
[6] = biological target: Acetylcholine receptor; alpha1/beta1/delta/gamma (Homo sapiens) (UniProt P02708+P07510+P11230+Q07001); experiment: Agonist activity at human alpha-1-beta-1-gamma-delta nAChR expressed in human TE671 cells assessed as membrane depolarization after 1 hr by HPLC based fluorescence assay; type: functional, cell-based; details: TE-671; how it was run: as §2
[7] = biological target: Neuronal acetylcholine receptor; alpha4/beta2 (Rattus norvegicus) (UniProt P09483+P12390); experiment: Agonist activity at rat alpha4beta2 nAChR expressed in HEK cells assessed as membrane depolarization after 1 hr by HPLC based fluorescence assay; type: functional, cell-based; details: HEK293; how it was run: as §1
[8] = biological target: Neuronal acetylcholine receptor; alpha4/beta4 (Rattus norvegicus) (UniProt P09483+P12392); experiment: Agonist activity at rat alpha4beta4 nAChR expressed in HEK cells assessed as membrane depolarization after 1 hr by HPLC based fluorescence assay; type: functional, cell-based; details: HEK293; how it was run: as §1
[9] = Selectivity of beta4 nAChR over beta2 nAChR

Compound	Activity [1]	Activity [2]	Activity [3]	Activity [4]	fold change (FC) [9]	also measured
Clc1ccc(C2CC3CCC2N3)cn1 (stereo not given)	Active	Active	Active	Active	–	–
Clc1ccc2c(n1)O[C@@]13CC[C@@H]1NC[C@@H]23	Active	Active	Active	Active	–	Activity [5]: inactive; Activity [6]: inactive; Activity [7]: inactive; Activity [8]: Active
O=C1NC[C@@]2(CN3CCC2CC3)O1	–	–	–	–	> 20	–
Clc1ccc(C2=CCC[C@@H]3CC[C@H]2N3)cn1	–	–	–	–	3	–
c1cncc([C@H]2C[C@@H]3CC[C@H]2N3)c1	–	–	–	–	3	–
